For one compound, Kd results are on record in article PMC3741069 (Biochemistry, 2013).

Residue numbers refer to the chain shown, from its start.

One may read the Kd as the constant that tells how readily two partners part at equilibrium. A lower Kd goes with tighter binding.

What all share (assay): spectral perturbation titration
Assay type in all cases: binding

Experiment [1] deals with T1, nitrate reductase (NarB) (Synechococcus elongatus, UniProt P39458).
T1 sequence (P39458 15-729): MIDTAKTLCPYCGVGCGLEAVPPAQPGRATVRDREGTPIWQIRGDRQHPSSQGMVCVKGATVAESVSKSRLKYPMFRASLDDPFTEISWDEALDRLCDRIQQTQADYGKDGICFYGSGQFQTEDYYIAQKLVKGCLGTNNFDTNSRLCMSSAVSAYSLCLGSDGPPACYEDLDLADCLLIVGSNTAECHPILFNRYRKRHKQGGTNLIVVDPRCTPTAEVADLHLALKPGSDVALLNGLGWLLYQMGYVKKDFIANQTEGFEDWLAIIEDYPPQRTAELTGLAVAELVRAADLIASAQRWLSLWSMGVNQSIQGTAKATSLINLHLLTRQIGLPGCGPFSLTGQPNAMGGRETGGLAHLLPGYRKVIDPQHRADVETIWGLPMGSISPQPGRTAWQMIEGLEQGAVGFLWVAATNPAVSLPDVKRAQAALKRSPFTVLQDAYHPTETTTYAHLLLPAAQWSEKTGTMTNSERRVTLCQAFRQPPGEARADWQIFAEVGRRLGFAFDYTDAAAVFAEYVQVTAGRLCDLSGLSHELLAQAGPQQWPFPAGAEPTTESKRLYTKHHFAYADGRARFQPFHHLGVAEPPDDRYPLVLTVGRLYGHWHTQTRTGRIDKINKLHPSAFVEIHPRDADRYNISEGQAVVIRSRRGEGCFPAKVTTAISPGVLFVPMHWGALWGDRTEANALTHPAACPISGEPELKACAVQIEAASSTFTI
Put shortly: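 Recombinant wild-type Synechococcus sp. PCC 7942 NarB had its first 14 residues deleted and a C-terminal His6 tag. It was expressed in E. coli DH5a with 100 μM molybdate and purified by Co affinity, DEAE and gel filtration. Oxidized enzyme was titrated with ferredoxin (read at 420 minus 600 nm) or nitrate (read at 400 minus 470 nm; change at saturating nitrate taken as 100% complex). Kd came from a single binding isotherm fit.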

In experiment [2] the target is T2, nitrate reductase (NarB) (Synechococcus elongatus, UniProt P39458, R84K).
T2 sequence (P39458 15-729 R84K): T1 sequence (P39458 15-729) with R70K
An outline of the steps: (§1)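 Single-residue NarB variants were made by site-directed mutagenesis and expressed and purified as for wild type (His6, Co affinity, DEAE, gel filtration). Complex formation with ferredoxin or nitrate was followed by difference absorbance at variant-specific wavelength pairs chosen for signal:noise. The change at saturating nitrate was taken as 100% complex. Kd came from fitting perturbation magnitude against ligand concentration to a single binding isotherm.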

The target of experiment [3] is T3, nitrate reductase (NarB) (Synechococcus elongatus, UniProt P39458, K72R).
T3 sequence (P39458 15-729 K72R): T1 sequence (P39458 15-729) with K58R
An outline of the steps:
as §1

`O=[N+]([O-])O` [nitrate]: the Kd stood at 1 ± 0.3 µM in experiment [1], 6 ± 1 µM in experiment [2] and 15.5 ± 5 µM in experiment [3].
